Assay outcomes (PubChem)
Apaf-1 act = human Apaf-1 activation; O14727; Apaf-1 apoptosome caspase-3 activation, DEVD-Rh110 fluorescence; active compounds read low; activity change, negative = activation, % at 20 µM; actives 0.31% (n = 330,000); AID 489031;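 active = activity change at or below -40% at 20 µM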
Target sequence (O14727 whole entry, looked up): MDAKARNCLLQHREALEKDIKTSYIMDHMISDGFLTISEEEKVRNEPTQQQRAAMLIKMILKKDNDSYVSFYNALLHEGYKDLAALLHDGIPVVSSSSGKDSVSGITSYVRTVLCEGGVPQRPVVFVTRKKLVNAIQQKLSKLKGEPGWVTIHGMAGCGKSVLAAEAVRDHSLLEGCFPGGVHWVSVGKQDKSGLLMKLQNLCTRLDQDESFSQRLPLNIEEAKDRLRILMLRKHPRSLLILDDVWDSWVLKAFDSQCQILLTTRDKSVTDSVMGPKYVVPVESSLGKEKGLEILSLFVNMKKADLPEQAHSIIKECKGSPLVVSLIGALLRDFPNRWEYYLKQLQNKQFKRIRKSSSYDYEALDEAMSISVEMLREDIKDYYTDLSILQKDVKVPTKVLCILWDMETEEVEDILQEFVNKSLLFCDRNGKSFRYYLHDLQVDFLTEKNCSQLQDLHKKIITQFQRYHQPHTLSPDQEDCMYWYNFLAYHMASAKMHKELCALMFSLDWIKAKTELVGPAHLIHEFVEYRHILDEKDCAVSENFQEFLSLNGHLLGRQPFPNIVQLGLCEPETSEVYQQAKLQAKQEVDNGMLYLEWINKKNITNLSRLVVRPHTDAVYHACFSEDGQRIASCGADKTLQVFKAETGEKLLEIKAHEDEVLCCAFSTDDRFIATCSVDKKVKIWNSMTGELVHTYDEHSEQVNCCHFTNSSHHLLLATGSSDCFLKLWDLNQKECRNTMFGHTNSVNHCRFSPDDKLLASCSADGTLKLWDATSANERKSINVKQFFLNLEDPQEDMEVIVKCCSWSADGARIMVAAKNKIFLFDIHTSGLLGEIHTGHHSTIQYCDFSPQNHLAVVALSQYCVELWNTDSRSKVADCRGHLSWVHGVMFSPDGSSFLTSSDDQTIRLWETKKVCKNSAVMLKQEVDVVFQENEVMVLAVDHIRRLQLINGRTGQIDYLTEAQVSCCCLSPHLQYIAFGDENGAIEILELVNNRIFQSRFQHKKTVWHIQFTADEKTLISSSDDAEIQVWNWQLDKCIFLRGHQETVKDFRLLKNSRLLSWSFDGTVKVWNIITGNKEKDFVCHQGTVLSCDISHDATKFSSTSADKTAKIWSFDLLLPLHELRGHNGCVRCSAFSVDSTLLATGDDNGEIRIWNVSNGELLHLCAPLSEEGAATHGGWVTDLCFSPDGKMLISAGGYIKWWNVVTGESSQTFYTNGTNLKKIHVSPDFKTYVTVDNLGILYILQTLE
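System: Reconstituted apoptosome of Apaf-1, cytochrome c, caspase-9, procaspase-3 | Reagent: dATP, cytochrome c, and (Z-DEVD)2-Rh110 caspase-3 substrate | Times: 30 min compound preincubation and 50 min reaction, both room temperature | Detection: Caspase-3-released Rh110 fluorescence, 540 nm emission, 480 nm excitation | Measure: Caspase-3 activity via Apaf-1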
Rh110 interf act = Rh110 signal interference in Apaf-1 activator counter-screen; shares compounds with Apaf-1 act; Rh110 fluorescence interference, quenched caspase reaction, Ex480/Em540; fluorescence interference (activity change), % at 20 µM, hits read low; 980 tested, under 10 active;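 active = mean activity change at or below -40% when tested at 20 µM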
Apaf-1 act conf2 = confirmation of human Apaf-1 activators; activity change, negative = activation, % at 20 µM; shares compounds with Apaf-1 act; reconstituted apoptosome caspase-3 activity, DEVD-Rh110 fluorescence; active compounds read low; actives 5% (n = 980);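 active = mean activity change at or below -40%, meaning activation of 40% or more, at 20 µM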
Fluor interf act = Apaf-1 activator counter-screen fluorescence artifact; shares compounds with Apaf-1 act; 55 tested, under 10 active; EC50, µM; fluorescence interference counterscreen, Apaf-1 activator assay; AID 588592; call rule not given here
Numbers stand for hits; – = inactive; · = no result shown. A selection follows.

SMILES	Apaf-1 act	Rh110 interf act	Apaf-1 act conf2	others
C/C(=N\NC(=O)Cc1cc(=O)[nH][nH]1)c1cccc([N+](=O)[O-])c1	–	·	·
CCCC[n+]1ccn(C2=C([O-])c3ccccc3C(=O)/C2=N\S(=O)(=O)c2ccccc2)c1	–	·	·
CCCCCCNC(=O)N[C@@H](C(=O)NCCC[C@H]1CN2C(=NC[C@@H]2Cc2ccccc2)N1CCc1cccc(OC)c1)C(C)C	–	·	·
CCOc1ccc(NC(=S)Nc2cccc3cnccc23)cc1	–	·	·
CCC1(C)NC(=O)N(CC(=O)N2CCC(Cc3ccccc3)CC2)C1=O (stereo not given)	–	·	·
Cc1cc(Cl)ccc1NC(=S)NC1CCCC1	-42	–	–
CCO/C=C1\SC(=S)N(c2ccc(Cl)cc2)C1=O	-109	–	–
CC(=O)Nc1cc(OC(C)=O)c2nonc2c1OC(C)=O	–	·	·
O=C(CSc1nnnn1-c1ccc(C(=O)O)cc1)NC1CC1	-324	–	–
COc1ccc(CC(=O)N(Cc2ccccc2)c2ccc(C)cc2)cc1S(=O)(=O)N1CCOCC1	–	·	·
COc1ccc(/C=C2/C(=O)N(c3cccc(F)c3)N=C2C)c(OC)c1	–	·	·
COc1ccc(C2=NN(c3ccccc3)C(=O)/C2=C\c2ccc(O)c(OC)c2)cc1	–	·	·
Nc1c(N2CCCC2)cc(Cl)c2nonc12	–	·	·
CC(C)c1ccccc1OCC(=O)N(C)CC(=O)Nc1ccc(F)cc1	-505	–	–
O=[N+]([O-])c1cc([N+](=O)[O-])c2nonc2c1Nc1ccc(O)cc1	–	·	·
Cc1cc(SCC(=O)OC(C)C(=O)N(C)c2ccccc2)nc2ccccc12 (stereo not given)	-324	–	–
Cc1ccc(S(=O)(=O)NCc2ccccc2)cc1C(=O)N1CCN(c2ccccc2)CC1	–	·	·
NS(=O)(=O)c1ccc2c(c1)C1C=CCC1C(C1CC=CCC1)N2 (stereo not given)	–	·	·
COc1cc2c3nnc(-c4ccc(F)cc4)c-3cn(Cc3cccc(C)c3)c2cc1OC	–	·	·
COCc1cc(=O)[nH]c(Sc2c(-c3ccccc3)c3ccc(Cl)cc3[nH]c2=O)n1	-49	–	–
CCOC(=O)c1c(NC(=O)CN2CCN(C(=O)c3ccco3)CC2)sc2c1CCCC2	–	·	·
O=C(Nc1cccc2cccnc12)c1cccc([N+](=O)[O-])c1	-342	–	–
Cc1ccc(S(=O)(=O)NC(=O)Nc2ccc(N(C)C)cc2)cc1	–	·	·
O=C(Nc1cccc([N+](=O)[O-])c1)Nc1ccc2c(c1)OCCO2	-288	–	–
CC(=O)c1ccc(NC(=O)c2noc(C(C)C)c2[N+](=O)[O-])cc1	-127	–	–
SMILES	Apaf-1 act	Rh110 interf act	Apaf-1 act conf2	others
CC(=O)N(C1=C(N)C(=O)c2ccccc2C1=O)c1ccccc1	–	·	·
COc1ccc(N=C2C(=Nc3ccc(OC)cc3)N(c3ccc(OC)cc3)C(=S)N2c2ccccc2)cc1	–	·	·
CN(C)c1cccc2c1c(NS(=O)(=O)c1cn(C)cn1)nn2C	–	·	·
COc1ccc(S(=O)(=O)NNC(=O)c2cc3c4ccccc4n(C)c3s2)cc1	-407.3	–	–
CC(C)(C)c1ccc(OCCOc2ccc(C(C)(C)C)cc2NC=O)c(NC=O)c1	–	·	·
c1cc2cn[nH]c2cc1NC1CCCCCC1	–	·	·
CCc1cccc2c(C#N)cn(CCOc3ccccc3OC)c12	-104	–	–
C=C(C)C(=O)Nc1cccc(C2=NOC3(C2)C[C@H](C(N)=O)N(C(=O)/C=C/C)C3)c1 (stereo not given in full)	-280	–	-126	Fluor interf act=–
Cc1ccccc1Nc1cc2ccccc2c(=O)[nH]1	–	·	·
C/C(=C\c1ccccc1)C1Nc2cccc3cccc(c23)N1	–	·	·
COc1ccc(C(C(=O)NC2CCCC2)N(Cc2ccc(F)cc2)C(=O)c2ccn[nH]2)cc1OC (stereo not given)	-105	–	–
Nc1ccnc(C(F)(F)F)c1C(=O)c1ccccc1	-43	–	–
CC1=CC(C)(C)NC(=S)N1C(C)c1ccccc1 (stereo not given)	-56	–	–
